Biological target: Aurora kinase B/Inner centromere protein (Homo sapiens, UniProt Q96GD4)
Assay: Inhibition of AURKB/INCENP (unknown origin) preincubated for 15 mins prior to ATP addition by FRET-based homogenous assay
Type: protein-complex assay
Conditions: not given
Outline: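 The enzyme was AURKB/INCENP in a FRET-based homogeneous assay run to kit specifications, with ATP at 128 μM. […] Each IC50 came from a single determination, reported with its standard fitting error.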

Chain of Aurora kinase B/Inner centromere protein (Q96GD4 whole entry): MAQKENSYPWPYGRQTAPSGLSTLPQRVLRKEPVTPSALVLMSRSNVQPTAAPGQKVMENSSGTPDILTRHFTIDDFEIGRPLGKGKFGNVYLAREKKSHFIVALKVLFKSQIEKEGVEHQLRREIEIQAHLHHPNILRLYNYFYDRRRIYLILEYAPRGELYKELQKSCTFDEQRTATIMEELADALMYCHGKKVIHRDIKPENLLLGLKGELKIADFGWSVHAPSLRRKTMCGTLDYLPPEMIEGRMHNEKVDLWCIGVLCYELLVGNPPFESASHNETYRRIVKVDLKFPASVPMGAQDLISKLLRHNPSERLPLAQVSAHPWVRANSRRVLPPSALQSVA
Chain of Aurora kinase B/Inner centromere protein (Q9NQS7 whole entry, further chain): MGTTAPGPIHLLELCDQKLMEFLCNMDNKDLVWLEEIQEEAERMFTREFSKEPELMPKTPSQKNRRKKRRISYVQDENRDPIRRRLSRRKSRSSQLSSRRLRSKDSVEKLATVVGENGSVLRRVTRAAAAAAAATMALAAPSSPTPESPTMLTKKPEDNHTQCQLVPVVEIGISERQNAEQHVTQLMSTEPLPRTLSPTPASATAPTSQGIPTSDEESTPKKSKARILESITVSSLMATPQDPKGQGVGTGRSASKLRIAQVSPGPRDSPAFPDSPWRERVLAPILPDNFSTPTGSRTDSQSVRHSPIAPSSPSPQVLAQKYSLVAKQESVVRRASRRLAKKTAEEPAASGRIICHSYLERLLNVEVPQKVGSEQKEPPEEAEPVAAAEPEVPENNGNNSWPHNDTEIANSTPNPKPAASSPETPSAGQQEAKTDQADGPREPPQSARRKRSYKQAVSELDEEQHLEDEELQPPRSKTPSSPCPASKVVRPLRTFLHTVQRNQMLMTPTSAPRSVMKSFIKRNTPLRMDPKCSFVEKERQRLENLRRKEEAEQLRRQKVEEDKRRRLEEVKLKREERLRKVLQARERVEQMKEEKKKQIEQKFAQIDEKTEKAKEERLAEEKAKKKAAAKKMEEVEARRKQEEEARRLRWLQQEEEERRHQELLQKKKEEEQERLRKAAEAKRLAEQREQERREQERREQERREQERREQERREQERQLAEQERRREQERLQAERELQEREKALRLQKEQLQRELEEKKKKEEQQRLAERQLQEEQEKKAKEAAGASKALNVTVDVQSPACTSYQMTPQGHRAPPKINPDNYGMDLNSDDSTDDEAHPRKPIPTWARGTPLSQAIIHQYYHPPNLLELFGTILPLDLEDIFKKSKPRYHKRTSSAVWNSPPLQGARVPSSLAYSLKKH

| Compound | IC50 [µM] |
| --- | --- |
| O=C(N[C@@H](c1ccccn1)C1CC1)c1ccc2[nH]nc(-c3ccc(N4[C@H]5CC[C@H]4CC(O)C5)cc3)c2c1 (stereo in doubt; 87) | 1.7 |

Biological target: T1, Dual specificity protein kinase TTK (Homo sapiens, UniProt P33981)
T1 sequence (P33981 whole entry): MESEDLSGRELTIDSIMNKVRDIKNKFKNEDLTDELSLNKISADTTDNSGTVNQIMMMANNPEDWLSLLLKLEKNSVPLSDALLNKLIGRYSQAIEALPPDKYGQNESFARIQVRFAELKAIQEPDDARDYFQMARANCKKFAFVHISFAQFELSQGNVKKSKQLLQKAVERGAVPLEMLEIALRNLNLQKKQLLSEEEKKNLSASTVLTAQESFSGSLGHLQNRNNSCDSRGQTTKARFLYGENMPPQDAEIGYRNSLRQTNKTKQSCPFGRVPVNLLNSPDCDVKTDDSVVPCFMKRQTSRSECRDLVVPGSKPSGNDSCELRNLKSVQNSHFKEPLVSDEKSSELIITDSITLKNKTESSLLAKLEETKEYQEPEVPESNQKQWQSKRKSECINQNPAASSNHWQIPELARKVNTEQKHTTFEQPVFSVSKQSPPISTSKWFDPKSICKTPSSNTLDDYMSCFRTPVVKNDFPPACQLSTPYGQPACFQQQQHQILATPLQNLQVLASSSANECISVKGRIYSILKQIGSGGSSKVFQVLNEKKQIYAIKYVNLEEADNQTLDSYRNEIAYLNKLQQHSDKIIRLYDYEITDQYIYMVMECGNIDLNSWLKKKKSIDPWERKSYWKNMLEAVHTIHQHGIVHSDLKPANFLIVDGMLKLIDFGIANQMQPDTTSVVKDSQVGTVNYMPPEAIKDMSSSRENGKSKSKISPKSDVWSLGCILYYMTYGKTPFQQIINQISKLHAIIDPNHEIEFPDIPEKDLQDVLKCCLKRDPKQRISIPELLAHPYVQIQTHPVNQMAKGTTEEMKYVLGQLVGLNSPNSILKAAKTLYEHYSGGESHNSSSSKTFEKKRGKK
Assay: Inhibition of amino terminal GST-fused full length human TTK using His6-SUMO-TTK-N as substrate preincubated for 15 mins prior to ATP addition by indirect ELISA detection system
Conditions: not given

| Compound | IC50 [µM] |
| --- | --- |
| O=C(NCC1(N2CCOCC2)CCCCC1)c1ccc2[nH]nc(-c3ccc(N4CC5CCC(C4)O5)cc3)c2c1 | 0.018 |
| CN1CCN(c2ccc(-c3n[nH]c4ccc(NC(=O)C(c5ccsc5)N5CCCC5)cc34)cc2S(C)(=O)=O)CC1 (racemic) | 0.018 |
| CN1[C@@H]2CC[C@H]1C[C@H](Oc1ccc(-c3n[nH]c4ccc(C(=O)NC(c5ccccc5)C5CC5)cc34)cc1)C2 (mixture of isomers) | 0.0073 |
| O=C(N[C@@H](c1ccccn1)C1CC1)c1ccc2[nH]nc(-c3ccc(N4[C@H]5CC[C@H]4CC(O)C5)cc3)c2c1 (stereo in doubt; 87) | 0.0027 |

Further lines, results first:

| IC50 [µM] | Compound |
| --- | --- |
| 0.23 | O=C(NCC1(N2CCOCC2)CCCCC1)c1ccc2[nH]nc(-c3ccc(N4CCC(O)CC4)cc3)c2c1 |
| 0.34 | O=C(NC(c1ccccc1)C1CC1)c1ccc2[nH]nc(-c3cccc(N4CCOCC4)c3)c2c1 (racemic) |
| 0.016 | O=CN1CCC(Oc2ccc(-c3n[nH]c4ccc(C(=O)NC(c5ccccc5)C5CC5)cc34)cc2)CC1 (racemic) |

Biological target: Cytochrome P450 3A4 (Homo sapiens, UniProt P08684)
Sequence (P08684 whole entry): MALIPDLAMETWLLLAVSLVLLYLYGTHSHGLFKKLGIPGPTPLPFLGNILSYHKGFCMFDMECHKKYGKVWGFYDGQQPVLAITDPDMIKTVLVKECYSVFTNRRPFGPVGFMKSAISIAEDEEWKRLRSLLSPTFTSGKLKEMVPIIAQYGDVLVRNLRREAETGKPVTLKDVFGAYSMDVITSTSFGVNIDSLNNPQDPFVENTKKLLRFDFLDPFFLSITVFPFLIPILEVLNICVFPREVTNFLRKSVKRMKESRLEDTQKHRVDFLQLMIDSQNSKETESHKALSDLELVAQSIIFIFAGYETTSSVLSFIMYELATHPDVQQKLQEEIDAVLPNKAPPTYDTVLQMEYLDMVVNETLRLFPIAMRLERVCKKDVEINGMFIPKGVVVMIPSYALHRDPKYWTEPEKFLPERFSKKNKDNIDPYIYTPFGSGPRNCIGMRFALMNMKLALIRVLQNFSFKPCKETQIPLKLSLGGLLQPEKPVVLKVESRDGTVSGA
Assay: Inhibition of human CYP3A4 using BFC as substrate preincubated for 10 mins followed by enzyme/substrate addition measured after 30 mins by fluorescence assay
Type: ADME
Conditions: not given

| Compound | IC50 [µM] |
| --- | --- |
| O=CN1CCC(Oc2ccc(-c3n[nH]c4ccc(C(=O)NC(c5ccccc5)C5CC5)cc34)cc2)CC1 (racemic) | 1.5 |
| O=C(N[C@@H](c1ccccn1)C1CC1)c1ccc2[nH]nc(-c3ccc(N4[C@H]5CC[C@H]4CC(O)C5)cc3)c2c1 (stereo in doubt; 87) | 1.4 |

Test system: MDA-MB-468
Assay: Cytotoxicity against human MDA-MB-468 cells after 5 days by sulforhodamine B assay
Type: functional
Conditions: not given
Outline: (§1)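 Cancer lines were seeded at 800–6000 cells per well according to growth rate, 24 h before compound overlay. After culture, cells were fixed in situ and stained with sulforhodamine B. GI50 values were derived by curve fitting.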

| Compound | GI50 [µM] |
| --- | --- |
| O=C(N[C@@H](c1ccccn1)C1CC1)c1ccc2[nH]nc(-c3ccc(N4[C@H]5CC[C@H]4CC(O)C5)cc3)c2c1 (stereo in doubt; 87) | 0.21 |

Same assay, conditions: Homo sapiens, MDA-MB-468, 120 h

| Compound | GI50 [µM] |
| --- | --- |
| O=C(NCC1(N2CCOCC2)CCCCC1)c1ccc2[nH]nc(-c3ccc(N4CCC(O)CC4)cc3)c2c1 | 0.21 |
| O=C(NCC1(N2CCOCC2)CCCCC1)c1ccc2[nH]nc(-c3ccc(N4CC5CCC(C4)O5)cc3)c2c1 | 0.65 |
| CN1CCN(c2ccc(-c3n[nH]c4ccc(NC(=O)C(c5ccsc5)N5CCCC5)cc34)cc2S(C)(=O)=O)CC1 (racemic) | 0.9 |
| O=C(NC(c1ccccc1)C1CC1)c1ccc2[nH]nc(-c3cccc(N4CCOCC4)c3)c2c1 (racemic) | 7.8 |
| O=CN1CCC(Oc2ccc(-c3n[nH]c4ccc(C(=O)NC(c5ccccc5)C5CC5)cc34)cc2)CC1 (racemic) | 0.36 |
| CN1[C@@H]2CC[C@H]1C[C@H](Oc1ccc(-c3n[nH]c4ccc(C(=O)NC(c5ccccc5)C5CC5)cc34)cc1)C2 (mixture of isomers) | 0.16 |

Test system: not listed separately
Assay: Cytotoxicity against human HCT116 cells after 5 days by sulforhodamine B assay
Type: functional, HCT-116
Conditions: not given
Outline: as §1

| Compound | GI50 [µM] |
| --- | --- |
| O=C(N[C@@H](c1ccccn1)C1CC1)c1ccc2[nH]nc(-c3ccc(N4[C@H]5CC[C@H]4CC(O)C5)cc3)c2c1 (stereo in doubt; 87) | 0.048 |

Same assay, conditions: Homo sapiens, HCT-116, 120 h

| Compound | GI50 [µM] |
| --- | --- |
| O=C(NCC1(N2CCOCC2)CCCCC1)c1ccc2[nH]nc(-c3ccc(N4CCC(O)CC4)cc3)c2c1 | 0.048 |
| O=C(NCC1(N2CCOCC2)CCCCC1)c1ccc2[nH]nc(-c3ccc(N4CC5CCC(C4)O5)cc3)c2c1 | 0.15 |
| CN1CCN(c2ccc(-c3n[nH]c4ccc(NC(=O)C(c5ccsc5)N5CCCC5)cc34)cc2S(C)(=O)=O)CC1 (racemic) | 0.28 |
| O=C(NC(c1ccccc1)C1CC1)c1ccc2[nH]nc(-c3cccc(N4CCOCC4)c3)c2c1 (racemic) | 5.6 |
| O=CN1CCC(Oc2ccc(-c3n[nH]c4ccc(C(=O)NC(c5ccccc5)C5CC5)cc34)cc2)CC1 (racemic) | 0.13 |
| CN1[C@@H]2CC[C@H]1C[C@H](Oc1ccc(-c3n[nH]c4ccc(C(=O)NC(c5ccccc5)C5CC5)cc34)cc1)C2 (mixture of isomers) | 0.033 |

Test system: not listed separately
Assay: Cytotoxicity against human OVCAR3 cells after 5 days by sulforhodamine B assay
Type: functional, OVCAR-3
Conditions: not given

| Compound | GI50 [µM] |
| --- | --- |
| O=C(N[C@@H](c1ccccn1)C1CC1)c1ccc2[nH]nc(-c3ccc(N4[C@H]5CC[C@H]4CC(O)C5)cc3)c2c1 (stereo in doubt; 87) | 0.31 |

Same assay, conditions: Homo sapiens, OVCAR-3, 120 h

| Compound | GI50 [µM] |
| --- | --- |
| O=C(NCC1(N2CCOCC2)CCCCC1)c1ccc2[nH]nc(-c3ccc(N4CC5CCC(C4)O5)cc3)c2c1 | 0.69 |

Species: Homo sapiens
Assay: Selectivity ratio of IC50 for AURKB/INCENP (unknown origin) to IC50 for amino terminal GST-fused full length human TTK
Conditions: not given

| Compound | Ratio IC50 |
| --- | --- |
| O=C(N[C@H](c1ccccn1)C1CCCC1)c1ccc2[nH]nc(-c3ccc(N4[C@H]5CC[C@H]4CC(O)C5)cc3)c2c1 (stereo in doubt; 76) | > 100 |
| O=C(N[C@H](c1ccccn1)C1CCCC1)c1ccc2[nH]nc(-c3ccc(N4[C@H]5CC[C@H]4CC(O)C5)cc3)c2c1 (stereo in doubt; 88) | > 100 |
